Assay outcomes (PubChem BioAssay)
An excerpt weighted towards active compounds, which were near 4.6% of everything screened.
CHO parental Ca: counter-screen for OX1R antagonists: effect in parental CHO cells | AID 463079 | parental CHO-K1, ATP-induced calcium, Fluo-8 fluorescence | inhibition, % at 5.6 µM | 330,000 tested, 0.63% active;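 active = inhibition above that plate's mean sample inhibition plus 3 SD, cut at about 26% in these data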;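 also: 0% = ATP-challenged DMSO wells and 100% = DMSO wells without ATP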
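Test system: untransfected parental CHO cell line; also added: ATP stimulus; dosing: 5.6 µM, single dose; signal: calcium-sensitive Fluo-8 fluorescence; measure: percent inhibition of ATP-evoked calcium rise, normalized to controls; benchmarks: low control ATP plus DMSO, high control DMSO only; replication: one well per compound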
TAAR1 agonist: agonists of human TAAR1. Q96RJ0. CHO RD-HGA16 TAAR1, Fluo-8 calcium fluorescence; vehicle wells 0%, saturating PEA agonist 100%. activation, % at 3 µM. 360,000 tested, 0.99% active;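 active = activation above the mean activation of all test compounds in the run plus 3 SD, cut at about 38% in these data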
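System: CHO-derived RD-HGA16 cells with stable Gα16 and human TAAR1. Times: 17-24 h plating, Fluo-8 75 min 37 °C, 30 min RT. Measured by: calcium-sensitive Fluo-8 signal, excitation 470-495, emission 515-575 nm. Read-out basis: % activation relative to PEA EC100 response. Control set: DMSO and PEA EC100. Repeats: no replicates (n 1).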
TAAR1 antag: antagonists of human TAAR1. Q96RJ0. inhibition, % at 3 µM. CHO RD-HGA16 TAAR1, Fluo-8 calcium fluorescence, antagonist. AID 624466. 360,000 tested, 1.5% active;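 active = inhibition above a per-plate cutoff, the mean inhibition of test compounds on that plate plus 3 SD, cut at about 49% in these data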;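 also: 0% = DMSO plus EC80 beta-PEA response and 100% = DMSO alone without agonist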
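Test system: CHO RD-HGA16 cells bearing hTAAR1 | Reagent: β-PEA, EC80 | Compound dosing: 3 µM, single point | Schedule: Dye loading 75 min at 37 °C, then 30 min room temperature | Signal: Calcium fluorescence with Fluo-8 | Evaluation: Percent inhibition of PEA-evoked calcium signal, max/basal emission ratio | Control set: DMSO-only wells and EC80 β-PEA-stimulated wells | Repeats: Singlicate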
OX1R antag-1: blocks the human orexin 1 receptor | O43613 | OX1R-expressing cells, FRET antagonist read-out | inhibition, % at 6.6 µM | 330,000 tested, 1.8% active; in the data active = inhibition mostly above about 38%, no sharp cut-off; inactive = mostly below about 40%;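 also: 0% = agonist challenge alone and 100% = reference antagonist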
Target sequence (O43613 whole entry, looked up): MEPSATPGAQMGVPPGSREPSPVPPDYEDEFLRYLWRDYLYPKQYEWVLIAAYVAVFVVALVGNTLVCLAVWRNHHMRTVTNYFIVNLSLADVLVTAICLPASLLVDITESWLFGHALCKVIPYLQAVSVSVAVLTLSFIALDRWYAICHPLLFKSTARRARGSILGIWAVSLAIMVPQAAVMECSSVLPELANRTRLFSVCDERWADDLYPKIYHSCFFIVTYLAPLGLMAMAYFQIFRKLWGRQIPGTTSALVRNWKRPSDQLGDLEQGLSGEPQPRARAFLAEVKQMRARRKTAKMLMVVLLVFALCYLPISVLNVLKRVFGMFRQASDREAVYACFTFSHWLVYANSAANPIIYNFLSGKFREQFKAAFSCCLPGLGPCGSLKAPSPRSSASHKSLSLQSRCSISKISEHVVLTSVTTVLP
GPR7 antagonist: antagonists of human GPR7 (neuropeptides B/W receptor 1). P48145. GPR7-expressing cells, fluorescence antagonist assay. inhibition, % at 4.4 µM. 290,000 tested, 1.1% active. AID 1861; in the data active = inhibition above about 16%, passing the limit was not always enough;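 also: cells stimulated with the agonist NPW; 0% = agonist with vehicle and 100% = vehicle without agonist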
Target sequence (P48145 whole entry, looked up): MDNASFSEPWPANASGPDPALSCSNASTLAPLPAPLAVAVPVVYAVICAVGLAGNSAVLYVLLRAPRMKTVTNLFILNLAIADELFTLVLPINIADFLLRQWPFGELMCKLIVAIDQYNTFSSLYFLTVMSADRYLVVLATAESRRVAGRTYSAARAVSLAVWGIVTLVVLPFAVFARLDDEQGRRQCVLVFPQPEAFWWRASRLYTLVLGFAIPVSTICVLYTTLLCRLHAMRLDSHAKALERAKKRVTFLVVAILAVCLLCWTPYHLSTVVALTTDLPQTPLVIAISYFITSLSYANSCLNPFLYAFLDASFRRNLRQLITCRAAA
OX1R antag-2: human HCRTR1 antagonism. O43613. CHO/OX1R cells, Fluo-8 calcium fluorescence, orexin A. inhibition, % at 5 µM. 330,000 tested, 0.43% active;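 active = inhibition above its plate's threshold, mean inhibition of all tested compounds on the plate plus 3 SD, cut at about 37% in these data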;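 also: 0% = orexin A challenge wells and 100% = SB-334867-A antagonist wells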
TAAR1 nonsel count: nonselective antagonist in TAAR1 antagonist counter-screen | shares compounds with TAAR1 antag | counterscreen cell line, calcium fluorescence, antagonist mode | AID 651780 | 2,400 tested, 77% active | inhibition, % at 3 µM; in the data active = inhibition above about 22%;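 also: CHO-Ga16 host cells stimulated with ATP at an EC80 level; 0% = agonist EC80 plus vehicle and 100% = vehicle without agonist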
TAAR1 antag conf: human TAAR1 antagonism, confirmed | shares compounds with TAAR1 antag | TAAR1-expressing cells, fluorescence antagonist read-out | inhibition, % at 3 µM | 2,400 tested, 40% active | AID 651785; in the data active = inhibition above about 49%;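 also: CHO-Ga16 host cells challenged with agonist PEA near its EC80; 0% = agonist at EC80 plus vehicle and 100% = vehicle with no agonist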
Ga16 nonsel ag: counter-screen for TAAR1 antagonists: nonselective Ga16 agonists; activation, % at 3 µM; shares compounds with TAAR1 antag; AID 651953; 2,400 tested, 18% active; Ga16-expressing cells, calcium fluorescence, agonist counterscreen; in the data active = activation above about 12%;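 also: 0% = vehicle wells and 100% = saturating stimulus response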
TAAR1 ag count: TAAR1 agonism, antagonist counter-screen. hTAAR1 cell line, fluorescence activation, agonist mode. shares compounds with TAAR1 antag. 2,400 tested, 2% active. activation, % at 3 µM; in the data active = activation above about 37%;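 also: CHO cells stably expressing TAAR1 with calcium dye readout; 0% = DMSO vehicle and 100% = full agonist response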
Starred values were filed as active, the others as inactive.

For CCOC(=O)c1cnc(-n2nc(C)cc2C)nc1NC the results were CHO parental Ca -4, TAAR1 agonist 18, TAAR1 antag -4, OX1R antag-1 7, GPR7 antagonist -11 and OX1R antag-2 -11.
For Cc1ccc(-n2cc(CNCCCn3ccnc3C)c(-c3ccc(F)cc3)n2)cc1 the results were CHO parental Ca -14, TAAR1 agonist 7, TAAR1 antag 1, OX1R antag-1 13, GPR7 antagonist -4 and OX1R antag-2 -24.
Screening O=C(O)c1ccc(CNC(=O)c2ccc(Br)o2)cc1 returned CHO parental Ca 1, OX1R antag-1 -5, GPR7 antagonist -2 and OX1R antag-2 -7.
`COc1cc(Nc2ccccn2)cc(C(=O)Nc2cccc(C(F)(F)F)c2)c1` gave CHO parental Ca -6, TAAR1 agonist 7, TAAR1 antag 54*, OX1R antag-1 13, OX1R antag-2 -20, TAAR1 nonsel count 34*, TAAR1 antag conf 46, Ga16 nonsel ag 7 and TAAR1 ag count 2.
O=C(Cc1cccs1)Nc1cccc(-c2nc3cc4ccccc4cc3[nH]2)c1 was read as CHO parental Ca 3, TAAR1 agonist 8, TAAR1 antag 74*, OX1R antag-1 56, GPR7 antagonist 0, OX1R antag-2 10, TAAR1 nonsel count 34*, TAAR1 antag conf 44, Ga16 nonsel ag 6 and TAAR1 ag count 0.
CC(=O)OCCCNc1cc(Sc2ccc(Cl)cc2)c2nonc2c1[N+](=O)[O-] was read as CHO parental Ca 2, TAAR1 agonist 3, TAAR1 antag -11, OX1R antag-1 9, GPR7 antagonist -10 and OX1R antag-2 16.
COCCCOc1cc(NCc2ccccc2)c2ncn(C(C)C)c2c1 was read as CHO parental Ca -19, TAAR1 agonist 15, TAAR1 antag -9, OX1R antag-1 14 and OX1R antag-2 -22.
COc1ccccc1N1CCN(C(=O)/C=C/c2ccccc2)CC1 was read as CHO parental Ca -14, TAAR1 agonist 16, TAAR1 antag 105*, OX1R antag-1 13, GPR7 antagonist -6, OX1R antag-2 -24, TAAR1 nonsel count 6, TAAR1 antag conf 5, Ga16 nonsel ag 1 and TAAR1 ag count 4.
For CCCOc1ccccc1OCC(=O)Nc1ccc(S(=O)(=O)N2CCCC2)cc1 the results were CHO parental Ca -21, TAAR1 agonist 4, TAAR1 antag 65*, OX1R antag-1 5, OX1R antag-2 -23, TAAR1 nonsel count 20, TAAR1 antag conf 42, Ga16 nonsel ag 7 and TAAR1 ag count 13.
COc1cc(/C=C(\C#N)C(=O)Nc2ccccc2C(=O)O)cc(Cl)c1OC was read as CHO parental Ca -4, TAAR1 agonist -2, TAAR1 antag -11, OX1R antag-1 11, GPR7 antagonist 8 and OX1R antag-2 -8.
For O=C(c1cc(-c2cccs2)nc2ccccc12)N1CCN(S(=O)(=O)c2cccc(F)c2)CC1 the results were CHO parental Ca -10, TAAR1 agonist 15, TAAR1 antag 52*, OX1R antag-1 7, GPR7 antagonist 0, OX1R antag-2 9, TAAR1 nonsel count 34*, TAAR1 antag conf 46, Ga16 nonsel ag 11 and TAAR1 ag count 12.
COc1cc(-c2cc(C(=O)Nc3nc4ccccc4s3)c3ccccc3n2)cc(OC)c1OC was read as CHO parental Ca -11, TAAR1 agonist 8, TAAR1 antag 58*, OX1R antag-1 5, GPR7 antagonist -6, OX1R antag-2 -23, TAAR1 nonsel count 37*, TAAR1 antag conf 39, Ga16 nonsel ag 6 and TAAR1 ag count 7.
C=C(C)C1CCC(C)=C1COC(=O)Nc1ccccc1 (centres undefined) was read as CHO parental Ca -27, TAAR1 agonist 21, TAAR1 antag 53*, OX1R antag-1 22, GPR7 antagonist -6, OX1R antag-2 -3, TAAR1 nonsel count -2, TAAR1 antag conf 2, Ga16 nonsel ag -1 and TAAR1 ag count -3.
For Cc1ccc(NC(=O)c2ccc(N3C(=O)C4CC=C(Cl)CC4C3=O)cc2)cc1 (centres undefined) the results were CHO parental Ca -6, TAAR1 agonist 27, TAAR1 antag 63*, OX1R antag-1 15, GPR7 antagonist 6, OX1R antag-2 10, TAAR1 nonsel count 24*, TAAR1 antag conf 45, Ga16 nonsel ag 13* and TAAR1 ag count 15.
Screening Cc1c(-c2ccccc2)oc2c(C(=O)OCC(=O)Nc3cccc(F)c3)cccc2c1=O returned CHO parental Ca -21, TAAR1 agonist 12, TAAR1 antag 63*, OX1R antag-1 30, GPR7 antagonist -6, OX1R antag-2 -30, TAAR1 nonsel count 33*, TAAR1 antag conf 64*, Ga16 nonsel ag 8 and TAAR1 ag count 3.
Screening CC(=O)Nc1ccc(C(=O)N/N=C/c2ccccc2OC(=O)c2ccc(Cl)cc2)cc1 returned CHO parental Ca -22, TAAR1 agonist 10, TAAR1 antag 52*, OX1R antag-1 7, GPR7 antagonist 1, OX1R antag-2 -34, TAAR1 nonsel count 35*, TAAR1 antag conf 42, Ga16 nonsel ag 8 and TAAR1 ag count 10.
For COc1cc(C(=O)NCCN2CCCC2)cc(OC)c1OC the results were CHO parental Ca 0, TAAR1 agonist 14, TAAR1 antag 3, OX1R antag-1 1, GPR7 antagonist -4 and OX1R antag-2 -10.
Screening Cc1ccc(S(=O)(=O)N(CC(=O)N/N=C/c2cccc(Cl)c2)c2cccc3cccnc23)cc1 returned CHO parental Ca -14, TAAR1 agonist 0, TAAR1 antag 14, OX1R antag-1 36, GPR7 antagonist 0 and OX1R antag-2 -15.
`Cc1ccccc1-n1c(=O)cc(NCC2CCCO2)[nH]c1=O` (centres undefined) gave CHO parental Ca 2, TAAR1 agonist 14, TAAR1 antag 0, OX1R antag-1 1, GPR7 antagonist -5 and OX1R antag-2 -6.
Screening c1ccc2c(c1)oc1c(N3CCOCC3)ncnc12 returned CHO parental Ca -3, TAAR1 agonist 21, TAAR1 antag 0, OX1R antag-1 28, GPR7 antagonist -8 and OX1R antag-2 -5.
